For 17 molecules, IC50 and Activity results are on record in ChEMBL document CHEMBL4229351, “Design, synthesis and anticancer evaluation of novel spirobenzo[h]chromene and spirochromane derivatives with dual EGFR and B-RAF inhibitory activities” (Eur J Med Chem, 2018).

Molecules are shown by their SMILES.

For one experiment, the system named is A549. Put plainly: Anticancer activity against human A549 cells assessed as reduction in cell viability after 96 hrs by MTT assay. Format: functional, cell-based. Particulars: A549, 96 h. An outline of the steps: (§1)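 Cancer lines grown in RPMI with 10% FBS and 1% penicillin/streptomycin, 37 C, humidified 5% CO2. Cells exposed to test agents or vehicle in RPMI/10% FBS for 96 h; viability read by MTT; IC50 as mean ± S.D., n = 6.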

Another experiment concerns MCF7. Put plainly: Anticancer activity against human MCF7 cells assessed as reduction in cell viability after 96 hrs by MTT assay. Format: functional, cell-based. Particulars: MCF7, 96 h. The method in brief:
as §1
(In general: Tetrazolium dyes change colour on reduction, which living cells bring about.)

Another experiment has as its system HT-29. The experiment can be described thus: Anticancer activity against human HT-29 cells assessed as reduction in cell viability after 96 hrs by MTT assay. Format: functional, cell-based. The following applies: HT-29, 96 h. The method in brief: as §1
The next experiment is filed under the species Sus scrofa. Put plainly: Inhibition of porcine brain tubulin polymerization assessed as tubulin polymerization level by measuring arbitary units at 3 uM by fluorescence analysis.
Experiment [1] is described as follows: Cytotoxicity against human F180 cells assessed as reduction in cell viability after 96 hrs by MTT assay. Format: cell-based. Particulars: F180, 96 h. The method in brief:
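F180 normal fibroblasts kept in MEM with 10% FBS and 1% penicillin/streptomycin at 37 C, humidified 5% CO2. Treated with test agents or vehicle in MEM/10% FBS for 96 h; viability by MTT; IC50 reported as mean ± S.D. (n = 6).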

What is called IC50 is the midpoint of a concentration-inhibition curve.

For `CN1CCN(C(=S)N/N=C2\CC3(CCCCC3)Oc3c2ccc2ccccc32)CC1`, the IC50 in the experiment with A549 amounted to 10.6 µM; in the experiment on MCF7 it was 11.7 µM; in the experiment with HT-29, 8.17 µM.

Regarding `S=C(N/N=C1\CC2(CCCCC2)Oc2c1ccc1ccccc21)NC1CCCCC1`, the 50% inhibitory concentration (IC50) with A549 turned out to be 9.14 µM; in the experiment with MCF7, 15.1 µM; with HT-29, 7.44 µM.

Turning to `Cc1ccc(NC(=O)N/N=C2\CC3(CCCCC3)Oc3c2ccc2ccccc32)cc1`, the values for the IC50 with A549, with MCF7 and with HT-29 were 8.35 µM, 9.07 µM and 7.09 µM, respectively.

Regarding `O=C(N/N=C1\CC2(CCCCC2)Oc2c1ccc1ccccc21)Nc1ccccc1`, the IC50 with A549 was 8.15 µM; with MCF7, 12 µM; in the experiment on HT-29, 4.74 µM.

In the case of `CC(=O)O[C@@]12CO[C@@H]1C[C@H](O)[C@@]1(C)C(=O)[C@H](O)C3=C(C)[C@@H](OC(=O)[C@H](O)[C@@H](NC(=O)OC(C)(C)C)c4ccccc4)C[C@@](O)([C@@H](OC(=O)c4ccccc4)[C@H]21)C3(C)C`, the Activity in the experiment listed under Sus scrofa amounted to 4820 a.u.

For `CNC(=O)c1cc(Oc2ccc(NC(=O)Nc3ccc(Cl)c(C(F)(F)F)c3)cc2)ccn1` [SORAFENIB], the IC50 in the experiment with A549 was 6.21 µM; in experiment [1], over 40 µM; with MCF7, 3.64 µM; in the experiment with HT-29, 3.97 µM.

For `O=C1Nc2ccccc2/C1=N/N=C1\CC2(CCCCC2)Oc2c1ccc1ccccc21`, the IC50 is 11.1 µM in the experiment with A549, over 40 µM in experiment [1], 5.11 µM in the experiment with MCF7 and 7.67 µM with HT-29.

Regarding `CC[C@]1(O)C[C@H]2CN(CCc3c([nH]c4ccccc34)[C@@](C(=O)OC)(c3cc4c(cc3OC)N(C=O)[C@H]3[C@@](O)(C(=O)OC)[C@H](OC(C)=O)[C@]5(CC)C=CCN6CC[C@]43[C@@H]65)C2)C1`, in the experiment filed under Sus scrofa, the Activity worked out at 747 a.u.

For `S=C(N/N=C1\CC2(CCCCC2)Oc2c1ccc1ccccc21)N1CCNCC1`, the IC50 in the experiment on A549 turned out to be 12 µM; with MCF7 it was 14.2 µM; with HT-29, 8.34 µM.

For `S=C(N/N=C1\CC2(CCCCC2)Oc2c1ccc1ccccc21)N1CCOCC1`, the IC50 in the experiment on A549 worked out at 10.1 µM; in the experiment on MCF7 it was 11.9 µM; in the experiment on HT-29, 9.31 µM.

Consider `O=C(N/N=C1\CC2(CCCCC2)Oc2c1ccc1ccccc21)Nc1ccc(Cl)cc1`, for which the IC50 with A549 is 9.54 µM; with MCF7, 15 µM; in the experiment with HT-29, 7.37 µM.

`S=C(N/N=C1\CC2(CCCCC2)Oc2c1ccc1ccccc21)N1CCCCC1`: the IC50 with A549 was determined as 11.4 µM; in the experiment with MCF7 it was 13.3 µM; in the experiment with HT-29, 6.77 µM.

Turning to `O=C1CC2(CCCCC2)Oc2c1ccc1ccccc21`, the IC50 is 10.6 µM with A549, 10.7 µM in the experiment with MCF7 and 6.15 µM in the experiment with HT-29.

For the molecule `CSC(=S)N/N=C1\CC2(CCCCC2)Oc2c1ccc1ccccc21`, the IC50 is 3.99 µM in the experiment with A549, over 40 µM in experiment [1], 5.1 µM in the experiment with MCF7 and 4.13 µM in the experiment on HT-29.

As to `N/N=C1\CC2(CCCCC2)Oc2c1ccc1ccccc21`, the IC50 with A549 stood at 12.9 µM; in the experiment on MCF7 it was 9.74 µM; in the experiment on HT-29, 9.97 µM.

For the molecule `C#Cc1cccc(Nc2ncnc3cc(OCCOC)c(OCCOC)cc23)c1` [ERLOTINIB], the IC50 is 17.3 µM in the experiment on A549, over 20 µM in the experiment with MCF7 and over 20 µM in the experiment on HT-29.

Regarding `O=C1c2ccccc2C(=O)N1/N=C1\CC2(CCCCC2)Oc2c1ccc1ccccc21`, the IC50 with A549 was found to be 12.4 µM; with MCF7, 12.1 µM; with HT-29, 8.34 µM.
